{
  "source": "ChEMBL document CHEMBL1152813",
  "about": "“Synthesis of puromycin derivatives with backbone-elongated substrates and associated translation inhibitory activities” (Bioorg Med Chem, 2009)",
  "key": {"[1]": {"test": "Solubility in water", "type": "physicochemical", "settings": "buffer"}, "[2]": {"system": "Escherichia coli", "test": "Inhibition of firefly luciferase mRNA translation in Escherichia coli after 1 hr relative to control", "type": "functional", "method_in_brief": "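Reconstituted E. coli translation system translating firefly luciferase mRNA with CCPmn derivatives at 2.5–30 µM (2.5–120 µM for some), 1 h incubation. Luciferase activity (c.p.s.) read by luminescence counter; translation efficiency (%) set against a serial-dilution calibration of control luciferase translated without CCPmns; three independent experiments, standard deviations.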"}},
  "data": [
    {"smiles": "C[C@H](CN)C(=O)N[C@H]1[C@@H](O)[C@H](n2cnc3c(N(C)C)ncnc32)O[C@@H]1COP(=O)(O)O", "values": [
      {"measurement": "solubility", "setting": "[1]", "result": "Soluble"}
    ]},
    {"smiles": "C[C@H](CO)C(=O)N[C@H]1[C@@H](O)[C@H](n2cnc3c(N(C)C)ncnc32)O[C@@H]1COP(=O)(O)O", "values": [
      {"measurement": "solubility", "setting": "[1]", "result": "Soluble"}
    ]},
    {"smiles": "CC(=O)N[C@H]1[C@@H](O)[C@H](n2cnc3c(N(C)C)ncnc32)O[C@@H]1COP(=O)(O)O", "values": [
      {"measurement": "solubility", "setting": "[1]", "result": "Soluble"}
    ]},
    {"smiles": "C[C@H](CO)C(=O)N[C@H]1[C@@H](O)[C@H](n2cnc3c(N(C)C)ncnc32)O[C@@H]1COP(=O)(O)O[C@H]1[C@@H](O)[C@H](n2ccc(N)nc2=O)O[C@@H]1COP(=O)(O)O[C@H]1[C@@H](O)[C@H](n2ccc(N)nc2=O)O[C@@H]1CO", "values": [
      {"measurement": "solubility", "setting": "[1]", "result": "Soluble"},
      {"measurement": "IC50", "setting": "[2]", "result": 12, "unit": "µM"}
    ]},
    {"smiles": "C[C@H](CN)C(=O)N[C@H]1[C@@H](O)[C@H](n2cnc3c(N(C)C)ncnc32)O[C@@H]1COP(=O)(O)O[C@H]1[C@@H](O)[C@H](n2ccc(N)nc2=O)O[C@@H]1COP(=O)(O)O[C@H]1[C@@H](O)[C@H](n2ccc(N)nc2=O)O[C@@H]1CO", "values": [
      {"measurement": "solubility", "setting": "[1]", "result": "Soluble"},
      {"measurement": "IC50", "setting": "[2]", "result": 33, "unit": "µM"}
    ]},
    {"smiles": "CC(=O)N[C@H]1[C@@H](O)[C@H](n2cnc3c(N(C)C)ncnc32)O[C@@H]1COP(=O)(O)O[C@H]1[C@@H](O)[C@H](n2ccc(N)nc2=O)O[C@@H]1COP(=O)(O)O[C@H]1[C@@H](O)[C@H](n2ccc(N)nc2=O)O[C@@H]1CO", "values": [
      {"measurement": "solubility", "setting": "[1]", "result": "Soluble"},
      {"measurement": "IC50", "setting": "[2]", "result": 66, "unit": "µM"}
    ]},
    {"smiles": "COc1ccc(C[C@H](N)C(=O)N[C@H]2[C@@H](O)[C@H](n3cnc4c(N(C)C)ncnc43)O[C@@H]2COP(=O)(O)O[C@H]2[C@@H](O)[C@H](n3ccc(N)nc3=O)O[C@@H]2COP(=O)(O)O[C@H]2[C@@H](O)[C@H](n3ccc(N)nc3=O)O[C@@H]2CO)cc1", "values": [
      {"measurement": "solubility", "setting": "[1]", "result": "Soluble"},
      {"measurement": "IC50", "setting": "[2]", "result": 5, "unit": "µM"}
    ]},
    {"smiles": "CN(C)c1ncnc2c1ncn2[C@@H]1O[C@H](CO)[C@@H](NC(=O)CCO)[C@H]1O", "values": [
      {"measurement": "solubility", "setting": "[1]", "result": "Insoluble"}
    ]}
  ]
}
